Reference: ChEMBL document CHEMBL4425125, “Development of a Dual-Acting Antibacterial Agent (TNP-2092) for the Treatment of Persistent Bacterial Infections” (J Med Chem, 2016)
Converted amounts (≈) assume the structure as drawn.

Legend:
[1] = Volume of distribution in iv dosed dog; conditions: in vivo
[2] = Inhibition of wild type Staphylococcus aureus RNA polymerase assessed as reduction in RNA product formation
[3] = tested on: Staphylococcus aureus; experiment: Antimicrobial activity against methicillin-sensitive Staphylococcus aureus infected in mouse skin abscess model; assay type: functional
[4] = Half life in iv dosed rabbit plasma; assay type: ADME, organism-based, Oryctolagus cuniculus
[5] = tested on: Staphylococcus aureus; experiment: Antimicrobial activity against Staphylococcus aureus isogenic forms expressing rpoB H481Y/gyrA S84L/parC S80F mutant by agar dilution method; assay type: functional
Summary of the method: (§1)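 MIC (μg/mL) on otherwise isogenic derivatives of S. aureus ATCC 29213 that carry the rifamycin-resistance allele rpoB H481Y and/or the quinolone-resistance alleles parC S80F and gyrA S84L. The wild-type parent is the reference strain. MICs were determined both by agar dilution and by broth dilution, tested side by side on the same panel.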

[6] = tested on: Staphylococcus aureus; experiment: Antimicrobial activity against Staphylococcus aureus isogenic forms expressing gyrA S84L mutant by broth dilution method; assay type: functional
Summary of the method: as §1

[7] = tested on: Staphylococcus epidermidis; experiment: Antimicrobial activity against Staphylococcus epidermidis infected in rat central venous catheter infection model assessed as reduction in bacterial load; assay type: functional
[8] = tested on: Staphylococcus aureus; experiment: Antimicrobial activity against methicillin-sensitive Staphylococcus aureus clinical isolates by broth dilution method; assay type: functional
[9] = tested on: Streptococcus pneumoniae; experiment: Antimicrobial activity against Streptococcus pneumoniae clinical isolates by broth dilution method; assay type: functional
[10] = Volume of distribution in iv dosed dog; conditions: in vivo; remark: listed apart in the source
[11] = biological target: DNA gyrase (Staphylococcus aureus) (UniProt P0A0K8+P20831)
[12] = tested on: Staphylococcus aureus; experiment: Antimicrobial activity against methicillin-resistant Staphylococcus aureus clinical isolates by broth dilution method; assay type: functional
[13] = Inhibition of RIF-resistant Staphylococcus aureus RNA polymerase RpoB H481Y mutant assessed as reduction in RNA product formation
[14] = tested on: Staphylococcus aureus; experiment: Antimicrobial activity against Staphylococcus aureus ATCC 29213 assessed as mutation preventive concentration
[15] = Half life in iv dosed mouse plasma; assay type: ADME, organism-based
[16] = tested on: Streptococcus pyogenes; experiment: Antimicrobial activity against Streptococcus pyogenes infected in mouse skin abscess model; assay type: functional
[17] = tested on: Staphylococcus aureus; experiment: Antimicrobial activity against methicillin-sensitive Staphylococcus aureus infected in rat central venous catheter infection model assessed as reduction in bacterial load; assay type: functional
[18] = tested on: Staphylococcus aureus; experiment: Antimicrobial activity against Staphylococcus aureus isogenic forms expressing rpoB H481Y and gyrA S84L mutant by broth dilution method; assay type: functional
Summary of the method: as §1

[19] = tested on: Staphylococcus epidermidis; experiment: Antimicrobial activity against Staphylococcus epidermidis infected in mouse skin abscess model; assay type: functional
[20] = tested on: Staphylococcus aureus; experiment: Bactericidal activity against methicillin-resistant Staphylococcus aureus 67-0; assay type: functional
[21] = tested on: Staphylococcus aureus; experiment: Antimicrobial activity against Staphylococcus aureus isogenic forms expressing rpoB H481Y mutant by agar dilution method; assay type: functional
Summary of the method: as §1

[22] = biological target: Topoisomerase IV (Staphylococcus aureus) (UniProt P0C1U9+P0C1S7)
[23] = Half life in iv dosed dog plasma; assay type: ADME, organism-based, Canis lupus familiaris
[24] = Plasma clearance in iv dosed rabbit; assay type: ADME, organism-based, Oryctolagus cuniculus
[25] = Plasma clearance in iv dosed dog; assay type: ADME, organism-based, Canis lupus familiaris
[26] = tested on: Staphylococcus aureus; experiment: Antimicrobial activity against Staphylococcus aureus isogenic forms expressing rpoB H481Y mutant by broth dilution method; assay type: functional
Summary of the method: as §1

[27] = tested on: Staphylococcus aureus; experiment: Antimicrobial activity against Staphylococcus aureus isogenic forms expressing gyrA S84L and parC S80F mutant by agar dilution method; assay type: functional
Summary of the method: as §1

[28] = tested on: Staphylococcus aureus; experiment: Antimicrobial activity against Staphylococcus aureus isogenic forms expressing parC S80F mutant by broth dilution method; assay type: functional
Summary of the method: as §1

[29] = biological target: DNA topoisomerase 2-alpha (Homo sapiens) (UniProt P11388)
[30] = tested on: Staphylococcus aureus; experiment: Antimicrobial activity against methicillin-resistant Staphylococcus aureus 67-0; assay type: functional
[31] = tested on: Staphylococcus aureus; experiment: Antimicrobial activity against wild type Staphylococcus aureus by agar dilution method; assay type: functional
Summary of the method: as §1

[32] = Plasma clearance in iv dosed rat; assay type: ADME, organism-based
[33] = tested on: Streptococcus pyogenes; experiment: Antimicrobial activity against Streptococcus pyogenes clinical isolates by broth dilution method; assay type: functional
[34] = tested on: Staphylococcus aureus; experiment: Antimicrobial activity against wild type Staphylococcus aureus by broth dilution method; assay type: functional
Summary of the method: as §1

[35] = tested on: Staphylococcus aureus; experiment: […] activity against Staphylococcus aureus ATCC 29213 assessed as induction of bacterial kill at […] in presence of 1 ug/ml rifampin after 24 hrs
[36] = tested on: Staphylococcus epidermidis; experiment: Antimicrobial activity against methicillin-sensitive Staphylococcus epidermidis clinical isolates by broth dilution method; assay type: functional
[37] = tested on: Staphylococcus aureus; experiment: Antimicrobial activity against Staphylococcus aureus infected in rat […] model assessed as reduction in bacterial load in granuloma pouch fluid at 5 to 25 mg/kg, iv administered as single dose; assay type: functional
[38] = tested on: Staphylococcus aureus
[39] = tested on: Staphylococcus epidermidis; experiment: Antimicrobial activity against methicillin-resistant Staphylococcus epidermidis clinical isolates by broth dilution method; assay type: functional; conditions: Staphylococcus epidermidis
[40] = tested on: Streptococcus agalactiae; experiment: Antimicrobial activity against Streptococcus agalactiae clinical isolates by broth dilution method; assay type: functional
[41] = tested on: Staphylococcus aureus; experiment: Antimicrobial activity against Staphylococcus aureus isogenic forms expressing rpoB H481Y and gyrA S84L mutant by agar dilution method; assay type: functional
Summary of the method: as §1

[42] = tested on: Staphylococcus aureus; experiment: Antimicrobial activity against Staphylococcus aureus isogenic forms expressing rpoB H481Y and parC S80F mutant by broth dilution method; assay type: functional
Summary of the method: as §1

[43] = tested on: Staphylococcus aureus; experiment: Antimicrobial activity against Staphylococcus aureus isogenic forms expressing gyrA S84L mutant by agar dilution method; assay type: functional
Summary of the method: as §1

[44] = tested on: Staphylococcus aureus; experiment: Antimicrobial activity against Staphylococcus aureus isogenic forms expressing rpoB H481Y and parC S80F mutant by agar dilution method; assay type: functional
Summary of the method: as §1

[45] = tested on: Staphylococcus aureus; experiment: Antimicrobial activity against Staphylococcus aureus isogenic forms expressing rpoB H481Y/gyrA S84L/parC S80F mutant by broth dilution method; assay type: functional
Summary of the method: as §1

[46] = Half life in iv dosed rat plasma; assay type: ADME, organism-based
[47] = tested on: Streptococcus pyogenes; experiment: Antimicrobial activity against Streptococcus pyogenes infected in rat central venous catheter infection model assessed as reduction in bacterial load; assay type: functional
[48] = tested on: Staphylococcus aureus; experiment: Antimicrobial activity against Staphylococcus aureus isogenic forms expressing parC S80F mutant by agar dilution method; assay type: functional
Summary of the method: as §1

[49] = tested on: Staphylococcus aureus; experiment: Antimicrobial activity against Staphylococcus aureus isogenic forms expressing gyrA S84L and parC S80F mutant by broth dilution method; assay type: functional
Summary of the method: as §1

[50] = tested on: Staphylococcus aureus; experiment: Bactericidal activity against methicillin-sensitive Staphylococcus aureus 29213 infected in mouse macrophages assessed as induction of bacterial kill at 4 ug/ml in presence of 4 ug/ml rifampin after 24 hrs; assay type: functional

`CO[C@H]1/C=C/O[C@@]2(C)Oc3c(C)c(O)c4c(O)c(c(/C=N/N5CCC(N(C)C6([C@@H]7CCN(c8c(F)cn9c(=O)c(C(=O)O)cc(C%10CC%10)c9c8C)C7)CC6)CC5)c(O)c4c3C2=O)NC(=O)/C(C)=C\C=C\[C@H](C)[C@H](O)[C@@H](C)[C@@H](O)[C@@H](C)[C@H](OC(C)=O)[C@@H]1C` showed a Vd [1] of 0.09 to 0.17 L/kg, an IC50 [2] of 0.034 µM and an ED50 [3] of 1.4 to 3.8 mg/kg. The half-life [4] was 0.4 to 4.1 h, the MIC [5] was 0.25 µg/mL (≈ 0.207 µM) and the MIC [6] was 0.015 µg/mL (≈ 0.0124 µM). For the same compound, the Activity [7] was greater than 3.1 log10CFU, the MIC50 [8] was 0.008 µg/mL (≈ 0.00664 µM) and the MIC90 [8] was 0.015 µg/mL (≈ 0.0124 µM). The MIC [9] was 0.06 to 0.25 µg/mL (≈ 0.0498 to 0.207 µM), the MIC50 [9] was 0.12 µg/mL (≈ 0.0996 µM) and the MIC90 [9] was 0.12 µg/mL (≈ 0.0996 µM). It also gave a Vd [10] of 0.09 to 0.17 L/kg, a CC50 [11] of 1.5 µM and an MIC50 [12] of 0.015 µg/mL (≈ 0.0124 µM). For the same compound, the MIC90 [12] was 0.015 µg/mL (≈ 0.0124 µM), the IC50 [13] was greater than 25 µM and the Activity [14] was 0.12 µg/mL. For the same compound, the half-life [15] was 0.4 to 4.1 h, the ED50 [16] was 4.8 to 10.7 mg/kg and the Activity [17] was 2.8 - 3.4 log10CFU. It also gave an MIC [18] of 0.5 µg/mL (≈ 0.415 µM), an ED50 [19] of 4.8 to 10.7 mg/kg and an MBC [20] of 0.5 µg/mL (≈ 0.415 µM). It also gave an MIC [21] of 0.06 µg/mL (≈ 0.0498 µM), a CC50 [22] of 1.7 µM and a half-life [23] of 1.6 to 11.7 h. It also gave a clearance [24] of 1.17 to 6 mL/min/kg, a clearance [25] of 0.167 to 1.33 mL/min/kg and an MIC [26] of 0.12 µg/mL (≈ 0.0996 µM). It also gave an MIC [27] of 0.008 µg/mL (≈ 0.00664 µM), an MIC [28] of 0.015 µg/mL (≈ 0.0124 µM) and a CC50 [29] greater than 150 µM. For the same compound, the MIC [30] was 0.008 µg/mL (≈ 0.00664 µM), the MIC [31] was 0.008 µg/mL (≈ 0.00664 µM) and the clearance [32] was 1.17 to 6 mL/min/kg. For the same compound, the MIC [33] was 0.008 to 0.12 µg/mL (≈ 0.00664 to 0.0996 µM), the MIC50 [33] was 0.03 µg/mL (≈ 0.0249 µM) and the MIC90 [33] was 0.12 µg/mL (≈ 0.0996 µM). For the same compound, the MIC [34] was 0.015 µg/mL (≈ 0.0124 µM), the Activity [35] was “>=99.9%” and the MIC50 [36] was no more than 0.008 µg/mL. The MIC90 [36] was 0.008 µg/mL (≈ 0.00664 µM), the Activity [37] was 1 - 3.4 log10CFU and the CC50 [38] was 2.7 µM. For the same compound, the MIC50 [39] was 0.008 µg/mL (≈ 0.00664 µM), the MIC90 [39] was 0.5 µg/mL (≈ 0.415 µM) and the MIC [40] was 0.06 to 2 µg/mL (≈ 0.0498 to 1.66 µM). The MIC50 [40] was 0.12 µg/mL (≈ 0.0996 µM), the MIC90 [40] was 0.25 µg/mL (≈ 0.207 µM) and the MIC [41] was 0.12 µg/mL (≈ 0.0996 µM). It also gave an MIC [42] of 0.25 µg/mL (≈ 0.207 µM), an MIC [43] of 0.008 µg/mL (≈ 0.00664 µM) and an MIC [44] of 0.06 µg/mL (≈ 0.0498 µM). For the same compound, the MIC [45] was 2 µg/mL (≈ 1.66 µM), the half-life [46] was 0.4 to 4.1 h and the Activity [47] was greater than 3.1 log10CFU. The MIC [48] was 0.008 µg/mL (≈ 0.00664 µM), the MIC [49] was 0.015 µg/mL (≈ 0.0124 µM) and the Activity [50] was greater than 99.9%.
